Consider 3 molecules from article PMC5010991 (Molecular cancer therapeutics, 2016).

In assay [1] the test system is T98G cells. As to the kind of experiment: Live cell imaging of EB3-GFP on assembling MTs. The assay is classed as cell-based, human. The settings on record: nocodazole 1 µM, by 15 min. Summed up:
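T98G cells transfected with EB3-GFP and RFP-CenpB to mark growing MT plus ends and centromeres. Treated with test compound (0.5 or 3 µM) or nocodazole (1 µM). Movies of 30 sec at 500 ms intervals were taken on a deconvolution microscope starting 10 min after drug addition. Images were deconvolved, and MT assembly rates were tracked in interphase cells.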

In the next assay the test system is bovine brain tubulin. As to the kind of experiment: Cell-free MT assembly assay with purified tubulin. Type of assay: biochemical.
The test system of assay [2] is T98G cells. As to the kind of experiment: Cell number using WST-1. The assay is classed as cell-based, human. To be noted: for reduction of cell number: T98G, 10 µM, WST-1. Summed up: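 T98G cells (ATCC, STR-authenticated, under 6 months in culture) grown in DMEM or RPMI with 10% FBS, 100 U/mL penicillin and 100 µg/mL streptomycin at 37°C, 5% CO2. Cells exposed to test compound at 10 µM, with nocodazole or paclitaxel (10 µM each) run in parallel. Cell number followed over 72 hrs by WST-1 per kit protocol. Mean ± SEM of at least 3 independent experiments.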
(Tetrazolium dyes change colour on reduction, which living cells bring about.)

The test system of assay [3] is MDA-MB-231 breast cancer cells. As to the kind of experiment: Viability of positive-control breast cancer cells. Type of assay: cell-based. To be noted: MDA-MB-231, by 72 hrs.

Regarding `COC(=O)Nc1nc2ccc(C(=O)c3cccs3)cc2[nH]1` [nocodazole], in the assay with T98G cells [1], the “assembling MTs in live cells” value is on record as “abolished all assembling MTs”. The “level of free tubulin” value with bovine brain tubulin is “triggered an increase the free tubulin”. Besides, the “reduction of cell number” value is 10–15% with T98G cells [2] (12 hrs) and 34% with T98G cells [2] (72 hrs).

As for `CC(=O)O[C@H]1C(=O)[C@@]2(C)[C@H]([C@H](OC(=O)c3ccccc3)[C@]3(O)C[C@H](OC(=O)[C@H](O)[C@@H](NC(=O)c4ccccc4)c4ccccc4)C(C)=C1C3(C)C)[C@]1(OC(C)=O)CO[C@@H]1C[C@@H]2O` [paclitaxel], in the assay on bovine brain tubulin, the “level of free tubulin” value is “decrease in free tubulin levels”. In assay [3], the viability entry is recorded as “reduced the viability”. For the same molecule, the “reduction of cell number” value in the assay on T98G cells [2] (12 hrs) was 10–15%; in the assay with T98G cells [2] (72 hrs) it was “inactive”.

Turning to Z-DEVD-FMK, in the assay with T98G cells [2] (Z-DEVD-FMK 10 µM, 15 min preincubation, ST-11 10 µM), the “effect of caspase-3 inhibition on the antineoplastic action of ST-11” value is on record as “blocked the antineoplastic action of ST-11”.
